Measured values published in ChEMBL document CHEMBL1140910, “Fluorinated benzyloxyphenyl piperidine-4-carboxamides with dual function against thrombosis: inhibitors of factor Xa and platelet aggregation” (J Med Chem, 2009).
Activity calls are given as the source filed them. The calls are words filed in the database; no cut-off is given here.

molecular target: not listed separately; experiment: Inhibition of bovine alpha-chymotrypsin by amydolitic assay; design: species or system Bos taurus
In short: (§1)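 Bovine α-chymotrypsin (0.4 µg/mL) in 50 mM Tris pH 7.5 with 50 mM CaCl2, incubated with compound (final 10 nM–0.25 mM) or DMSO 10 min at 25 °C. Substrate 0.185 mM N-succinyl-Ala-Ala-Pro-Phe-p-nitroanilide added; 405 nm read 5 min at 25 °C. Initial-rate IC50 (≥3 determinations) converted to Ki by Cheng-Prusoff.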

Compound | Ki [µM]
O=C(Nc1cccc(OCc2ccc(-c3cccc(F)c3)cc2)c1)C1CCNCC1 | 31
O=C(Nc1cccc(OCc2ccc(-c3cccc(F)c3F)cc2)c1)C1CCNCC1 | 60
O=C(Nc1cccc(OCc2ccc(-c3cc(F)cc(F)c3)cc2)c1)C1CCNCC1 | 60.3

molecular target: T1, Coagulation factor X (Homo sapiens, UniProt P00742); experiment: Inhibition of human factor 10a by amydolitic assay
T1 sequence (P00742 41-179 limits assumed): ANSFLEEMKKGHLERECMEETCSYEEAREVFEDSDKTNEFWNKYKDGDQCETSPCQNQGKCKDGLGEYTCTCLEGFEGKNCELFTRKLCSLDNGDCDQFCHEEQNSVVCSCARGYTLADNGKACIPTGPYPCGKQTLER
T1 sequence (P00742 235-488 limits assumed): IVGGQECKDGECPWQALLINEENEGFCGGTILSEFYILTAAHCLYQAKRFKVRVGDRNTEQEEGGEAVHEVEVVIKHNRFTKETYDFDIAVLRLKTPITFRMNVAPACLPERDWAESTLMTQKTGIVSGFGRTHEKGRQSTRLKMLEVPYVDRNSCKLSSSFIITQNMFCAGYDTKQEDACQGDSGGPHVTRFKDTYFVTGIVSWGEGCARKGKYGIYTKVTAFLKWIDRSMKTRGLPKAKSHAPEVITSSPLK
In short: (§2)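 Human factor Xa (2 nM) in 10 mM Tris pH 8, 0.15 M NaCl, 0.1% PEG 6000, preincubated 30 min at 25 °C with compound (final 10 nM–0.25 mM, ≤2% DMSO). Started with 0.04 mM S-2765; p-nitroanilide release at 405 nm for 5 min, 25 °C. Initial velocities give IC50 (≥3 determinations), Ki by Cheng-Prusoff.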

Compound | Ki [µM]
O=C(Nc1cccc(OCc2ccc(-c3ccccc3)cc2)c1)C1CCCNC1 (centres undefined) | 2.5
O=C(Nc1cccc(OCc2ccc(-c3ccccc3)cc2)c1)C1CCNCC1 | 1
O=C(Nc1cccc(OCc2ccc(-c3ccc(F)cc3F)cc2)c1)C1CCNCC1 | 0.512
N=C(N)N1CCCC(C(=O)Nc2cccc(OCc3ccc(-c4ccccc4)cc3)c2)C1 (centres undefined) | 2
N=C(N)N1CCC(C(=O)Nc2cccc(OCc3ccc(-c4ccccc4)cc3)c2)CC1 | 5.2
N=C(N)N1CCC(C(=O)Nc2cccc(OCc3ccc(F)cc3)c2)CC1 | 33.8
O=C(Nc1cccc(OCc2ccc(-c3ccc(F)cc3)cc2)c1)C1CCNCC1 | 3.87
O=C(Nc1cccc(OCc2ccc(-c3cccc(F)c3)cc2)c1)C1CCNCC1 | 0.177
O=C(Nc1cccc(OCc2ccc(-c3c(F)cc(F)cc3F)cc2)c1)C1CCNCC1 | 9.47
O=C(Nc1cccc(OCc2ccc(-c3cccc(F)c3F)cc2)c1)C1CCNCC1 | 0.548
O=C(Nc1ccc(OCc2ccc(-c3ccccc3)cc2)cc1)C1CCNCC1 | 126
O=C(Nc1cccc(OCc2ccc(F)cc2)c1)C1CCCNC1 (centres undefined) | 260
O=C(Nc1cccc(OCc2ccc(-c3cc(F)c(F)c(F)c3)cc2)c1)C1CCNCC1 | 0.666
O=C(Nc1cccc(OCc2ccc(-c3c(F)cccc3F)cc2)c1)C1CCNCC1 | 1.45
O=C(Nc1cccc(OCc2ccc(-c3cc(F)cc(F)c3)cc2)c1)C1CCNCC1 | 0.13
O=C(Nc1cccc(OCc2ccc(-c3cc(F)ccc3F)cc2)c1)C1CCNCC1 | 1.27
O=C(Nc1cccc(OCc2ccc(-c3ccccc3F)cc2)c1)C1CCNCC1 | 0.767
N=C(N)N1CCCC(C(=O)Nc2cccc(OCc3ccc(F)cc3)c2)C1 (centres undefined) | 57
O=C(Nc1cccc(OCc2ccc(-c3ccc(C(F)(F)F)cc3)cc2)c1)C1CCNCC1 | 0.057

test system: Plasma; experiment: Anticoagulant activity in human plasma assessed as concentration required to double the activated partial thromboplastin time; format: functional
In short: (§3)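 Pooled lyophilized human plasma with aPTT reagent and 0.025 mol/L CaCl2; inhibitor or solvent at increasing concentrations incubated with plasma 3 min at 37 °C. Clotting time read on a coagulometer against control plasma, triplicate measurements; concentration giving 2-fold aPTT prolongation calculated from concentration-response curves.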

Compound | 2PT [µM]
O=C(Nc1cccc(OCc2ccc(-c3cccc(F)c3)cc2)c1)C1CCNCC1 | 205
O=C(Nc1cccc(OCc2ccc(-c3cc(F)cc(F)c3)cc2)c1)C1CCNCC1 | 190
O=C(Nc1cccc(OCc2ccc(-c3ccc(C(F)(F)F)cc3)cc2)c1)C1CCNCC1 | 140

test system: Platelet; experiment: Inhibition of epinephrine-induced platelet aggregation in human platelet rich plasma; format: functional
In short: (§4)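 Citrated human venous blood spun 800 rpm 15 min at 21 °C for PRP, platelets adjusted to 230000 µL-1 with PPP. PRP preincubated with compound (final 10 µM–1 mM, 0.5% DMSO) 5 min at 37 °C with stirring, then 10 µM final ADP or epinephrine. Turbidimetric (Born) transmittance at 640 nm over 5 min. IC50 from sigmoid fit, ≥3 determinations in duplicate, mean ± SEM.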

Compound | IC50 [µM]
O=C(Nc1cccc(OCc2ccc(-c3ccccc3)cc2)c1)C1CCCNC1 (centres undefined) | 87
O=C(Nc1cccc(OCc2ccc(-c3ccccc3)cc2)c1)C1CCNCC1 | 54
N=C(N)N1CCC(C(=O)Nc2cccc(OCc3ccc(-c4ccccc4)cc3)c2)CC1 | 244
O=C(Nc1cccc(OCc2ccc(-c3ccc(F)cc3)cc2)c1)C1CCNCC1 | 19
O=C(Nc1cccc(OCc2ccc(-c3cccc(F)c3)cc2)c1)C1CCNCC1 | 14.4
O=C(Nc1cccc(OCc2ccc(F)cc2)c1)C1CCCNC1 (centres undefined) | 70
O=C(Nc1cccc(OCc2ccc(-c3cc(F)cc(F)c3)cc2)c1)C1CCNCC1 | 17
CCCCCCOc1ccc(NC(=O)C2CCCNC2)cc1 (centres undefined) | 43
O=C(Nc1cccc(OCc2ccc(F)cc2)c1)C1CCNCC1 | 36
O=C(Nc1ccc(OCc2ccc(F)cc2)cc1)C1CCNCC1 | 93
O=C(Nc1ccc(OCc2ccc(F)cc2)cc1)C1CCCNC1 (centres undefined) | 90

species on record: Bos taurus; experiment: Inhibition of bovine alpha-chymotrypsin at 250 uM by amydolitic assay; in short: as §1

Compound | inhibition [%]
O=C(Nc1cccc(OCc2ccc(-c3ccc(F)cc3F)cc2)c1)C1CCNCC1 | < 30
O=C(Nc1cccc(OCc2ccc(-c3ccc(F)cc3)cc2)c1)C1CCNCC1 | < 30
O=C(Nc1cccc(OCc2ccc(-c3c(F)cc(F)cc3F)cc2)c1)C1CCNCC1 | < 30
O=C(Nc1cccc(OCc2ccc(-c3cc(F)c(F)c(F)c3)cc2)c1)C1CCNCC1 | < 30
O=C(Nc1cccc(OCc2ccc(-c3c(F)cccc3F)cc2)c1)C1CCNCC1 | < 30
O=C(Nc1cccc(OCc2ccc(-c3cc(F)ccc3F)cc2)c1)C1CCNCC1 | < 30
O=C(Nc1cccc(OCc2ccc(-c3ccccc3F)cc2)c1)C1CCNCC1 | < 30
O=C(Nc1cccc(OCc2ccc(-c3ccc(C(F)(F)F)cc3)cc2)c1)C1CCNCC1 | < 30

test system: Platelet; experiment: Inhibition of ADP-induced platelet aggregation in human platelet rich plasma; format: functional; in short: as §4

Compound | IC50 [µM]
O=C(Nc1cccc(OCc2ccc(-c3ccccc3)cc2)c1)C1CCCNC1 (centres undefined) | 153
O=C(Nc1cccc(OCc2ccc(-c3ccccc3)cc2)c1)C1CCNCC1 | 111
O=C(Nc1cccc(OCc2ccccc2)c1)C1CCCNC1 (centres undefined) | 128
O=C(Nc1cccc(OCc2ccc(-c3ccc(F)cc3F)cc2)c1)C1CCNCC1 | 98.8
N=C(N)N1CCCC(C(=O)Nc2cccc(OCc3ccc(-c4ccccc4)cc3)c2)C1 (centres undefined) | > 1000
O=C(Nc1ccc(OCc2ccc(-c3ccccc3)cc2)cc1)C1CCCNC1 (centres undefined) | 125
N=C(N)N1CCC(C(=O)Nc2cccc(OCc3ccc(-c4ccccc4)cc3)c2)CC1 | 400
N=C(N)N1CCC(C(=O)Nc2cccc(OCc3ccc(F)cc3)c2)CC1 | 768
O=C(Nc1cccc(OCc2ccc(-c3ccc(F)cc3)cc2)c1)C1CCNCC1 | 35
O=C(Nc1cccc(OCc2ccc(-c3cccc(F)c3)cc2)c1)C1CCNCC1 | 34.7
O=C(Nc1ccc(OCc2ccc(-c3ccccc3)cc2)cc1)C1CCNCC1 | 135
O=C(Nc1cccc(OCc2ccc(F)cc2)c1)C1CCCNC1 (centres undefined) | 103
O=C(Nc1cccc(OCc2ccc(-c3cc(F)c(F)c(F)c3)cc2)c1)C1CCNCC1 | 76.7
O=C(Nc1cccc(OCc2ccc(-c3cc(F)cc(F)c3)cc2)c1)C1CCNCC1 | 27.8
CCCCCCOc1ccc(NC(=O)C2CCCNC2)cc1 (centres undefined) | 85
COc1ccc(NC(=O)C2CCCNC2)cc1 (centres undefined) | 983
O=C(Nc1cccc(OCc2ccc(F)cc2)c1)C1CCNCC1 | 68
O=C(Nc1cccc(OCc2ccc(-c3ccccc3F)cc2)c1)C1CCNCC1 | 62.7
N=C(N)N1CCCC(C(=O)Nc2cccc(OCc3ccc(F)cc3)c2)C1 (centres undefined) | 274
O=C(Nc1cccc(OCc2ccc(-c3ccc(C(F)(F)F)cc3)cc2)c1)C1CCNCC1 | 65.7
O=C(Nc1ccc(OCc2ccc(F)cc2)cc1)C1CCNCC1 | 121
O=C(Nc1cccc(OCc2ccccc2)c1)C1CCNCC1 | 229
CCCCCCOc1cccc(NC(=O)C2CCCNC2)c1 (centres undefined) | 113
O=C(Nc1ccc(OCc2ccc(F)cc2)cc1)C1CCCNC1 (centres undefined) | 116

molecular target: Prothrombin (Bos taurus, UniProt P00735); experiment: Inhibition of bovine factor 2a by amydolitic assay
In short: (§5)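 Bovine thrombin (0.41 U/mL) in 10 mM Tris pH 8 with 0.15 M NaCl and 0.1% PEG 6000, compound (final 10 nM–0.25 mM, ≤2% DMSO) for 30 min at 25 °C, then 0.050 mM S-2238.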

Compound | Ki [µM]
O=C(Nc1cccc(OCc2ccc(-c3ccc(F)cc3F)cc2)c1)C1CCNCC1 | 54
N=C(N)N1CCCC(C(=O)Nc2cccc(OCc3ccc(-c4ccccc4)cc3)c2)C1 (centres undefined) | 31.3
N=C(N)N1CCC(C(=O)Nc2cccc(OCc3ccc(-c4ccccc4)cc3)c2)CC1 | 40.4
N=C(N)N1CCC(C(=O)Nc2cccc(OCc3ccc(F)cc3)c2)CC1 | 20.8
O=C(Nc1cccc(OCc2ccc(-c3c(F)cc(F)cc3F)cc2)c1)C1CCNCC1 | 26.7
N=C(N)N1CCCC(C(=O)Nc2cccc(OCc3ccc(F)cc3)c2)C1 (centres undefined) | 160

molecular target: Prothrombin (Bos taurus) (UniProt P00735); experiment: Inhibition of bovine factor 2a at 250 uM by amydolitic assay; in short: as §5

Compound | inhibition [%]
O=C(Nc1cccc(OCc2ccc(-c3ccccc3)cc2)c1)C1CCCNC1 (centres undefined) | < 30
O=C(Nc1cccc(OCc2ccc(-c3ccccc3)cc2)c1)C1CCNCC1 | < 30
O=C(Nc1cccc(OCc2ccccc2)c1)C1CCCNC1 (centres undefined) | < 30
O=C(Nc1ccc(OCc2ccc(-c3ccccc3)cc2)cc1)C1CCCNC1 (centres undefined) | < 30
O=C(Nc1cccc(OCc2ccc(-c3ccc(F)cc3)cc2)c1)C1CCNCC1 | < 30
O=C(Nc1cccc(OCc2ccc(-c3cccc(F)c3)cc2)c1)C1CCNCC1 | < 30
O=C(Nc1cccc(OCc2ccc(-c3cccc(F)c3F)cc2)c1)C1CCNCC1 | < 30
O=C(Nc1ccc(OCc2ccc(-c3ccccc3)cc2)cc1)C1CCNCC1 | < 30
O=C(Nc1cccc(OCc2ccc(F)cc2)c1)C1CCCNC1 (centres undefined) | < 30
O=C(Nc1cccc(OCc2ccc(-c3cc(F)c(F)c(F)c3)cc2)c1)C1CCNCC1 | < 30
O=C(Nc1cccc(OCc2ccc(-c3c(F)cccc3F)cc2)c1)C1CCNCC1 | < 30
O=C(Nc1cccc(OCc2ccc(-c3cc(F)cc(F)c3)cc2)c1)C1CCNCC1 | < 30
CCCCCCOc1ccc(NC(=O)C2CCCNC2)cc1 (centres undefined) | < 30
O=C(Nc1cccc(OCc2ccc(-c3cc(F)ccc3F)cc2)c1)C1CCNCC1 | < 30
O=C(Nc1cccc(OCc2ccc(F)cc2)c1)C1CCNCC1 | < 30
O=C(Nc1cccc(OCc2ccc(-c3ccccc3F)cc2)c1)C1CCNCC1 | < 30
O=C(Nc1cccc(OCc2ccc(-c3ccc(C(F)(F)F)cc3)cc2)c1)C1CCNCC1 | < 30
O=C(Nc1ccc(OCc2ccc(F)cc2)cc1)C1CCNCC1 | < 30
O=C(Nc1cccc(OCc2ccccc2)c1)C1CCNCC1 | < 30
CCCCCCOc1cccc(NC(=O)C2CCCNC2)c1 (centres undefined) | < 30
O=C(Nc1ccc(OCc2ccc(F)cc2)cc1)C1CCCNC1 (centres undefined) | < 30

test system: Plasma; experiment: Anticoagulant activity in human plasma assessed as effect on double the activated partial thromboplastin time upto 1 mM; format: functional, cell-free; in short: as §3

Compound | Activity
O=C(Nc1cccc(OCc2ccccc2)c1)C1CCNCC1 | inactive

molecular target: T1, Coagulation factor X; experiment: Inhibition of human factor 10a at 250 uM by amydolitic assay; in short: as §2

Compound | inhibition [%]
O=C(Nc1cccc(OCc2ccccc2)c1)C1CCCNC1 (centres undefined) | < 30
O=C(Nc1ccc(OCc2ccc(-c3ccccc3)cc2)cc1)C1CCCNC1 (centres undefined) | < 30
CCCCCCOc1ccc(NC(=O)C2CCCNC2)cc1 (centres undefined) | < 30
O=C(Nc1cccc(OCc2ccc(F)cc2)c1)C1CCNCC1 | < 30
O=C(Nc1ccc(OCc2ccc(F)cc2)cc1)C1CCNCC1 | < 30
O=C(Nc1cccc(OCc2ccccc2)c1)C1CCNCC1 | < 30
CCCCCCOc1cccc(NC(=O)C2CCCNC2)c1 (centres undefined) | < 30
O=C(Nc1ccc(OCc2ccc(F)cc2)cc1)C1CCCNC1 (centres undefined) | < 30
